Experimental data published in ChEMBL document CHEMBL1121938, “Hypocholesterolemic and antiaggregatory properties of 2-hydroxytetronic acid redox analogues an their relationship to clofibric acid” (1982).

Legend:
Rattus norvegicus [1] = assay: Effect of compound was measured on serum alpha-lipoprotein in male Dawley rats at the dose of 0.4 mmol/kg (day-1).; type: functional
Procedure, shortened: (§1)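 Male Sprague-Dawley rats (180-210 g) fed a high-cholesterol diet for 1 week before and throughout dosing. Groups of n = 6 were dosed orally twice daily for 14 days in 0.25% methylcellulose, with vehicle controls. Rats were fasted 16-18 h before orbital bleeds on days -1, +4, +7 and +10, and by aortic exsanguination on day +14. Serum α-lipoprotein cholesterol was measured by polyanionic precipitation, in mg/dL ± SD.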

Rattus norvegicus [2] = assay: Effect of compound on liver TG levels in male Dawley rats at the dose of 0.4 mmol/kg; type: functional; parameters: unit: g/100 g wet liver
Procedure, shortened: (§2)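 Male Sprague-Dawley rats (180-210 g) were kept on a high-cholesterol diet for 1 week before and throughout treatment. Groups of n = 6 received drug in 0.25% methylcellulose orally twice daily for 14 days, or vehicle. After a 16-18 h fast, livers were excised at day +14 and homogenized in 0.1 M Tris-HCl pH 7.2 with 1.15% KCl. Lipids were extracted from 25% w/v homogenate and reported as g/100 g wet liver ± SD; groups compared by ANOVA and Duncan's test.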

Rattus norvegicus [3] = assay: Effect of compound was measured on serum alpha-lipoprotein in male Dawley rats at the dose of 0.2 mmol/kg (day+4).; type: functional; procedure, shortened: as §1
[4] = Effect of compound was measured on serum heparin-MnCl2 precipated ipoprotein Dawley rats at 0.4 mmol/kg dose(day-1).; type: functional
Procedure, shortened: (§3)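 Cholesterol-fed male Sprague-Dawley rats, n = 6 per group, given compound or 0.25% methylcellulose orally twice daily for 14 days, and fasted 16-18 h before each bleed (days -1, +4, +7, +10, +14). Heparin-MnCl2 precipitable lipoprotein cholesterol was taken as serum total cholesterol minus α-lipoprotein cholesterol. It is reported as a ratio to α-LP cholesterol ± SD. Analysis was ANOVA with repeated measures and Duncan's test.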

[5] = Effect of compound was measured on serum heparin-MnCl2 precipated ipoprotein Dawley rats at 0.2 mmol/kg dose(day+4).; type: functional; procedure, shortened: as §3
Rattus norvegicus [6] = assay: Effect of compound on liver CH levels in male Dawley rats at the dose of 0.2 mmol/kg; type: functional; procedure, shortened: as §2
Rattus norvegicus [7] = assay: Effect of compound was measured on serum total triglycerides in male Dawley rats at the dose of 0.2 mmol/kg (day+4).; type: functional, organism-based
Procedure, shortened: (§4)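 Serum triglycerides were measured with an enzymatic triglyceride reagent on a bichromatic analyzer. Rats were male Sprague-Dawley (180-210 g) fed a high-cholesterol diet, n = 6 per group, dosed orally twice daily for 14 days in 0.25% methylcellulose or vehicle. They were fasted 16-18 h before blood collection on days -1, +4, +7, +10 (orbital plexus, light ether) and +14 (aorta). Analysis was repeated-measures ANOVA with Duncan's test.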

Rattus norvegicus [8] = assay: Effect of compound was measured on serum total triglycerides in male Dawley rats at the dose of 0.2 mmol/kg (day+7).; type: functional, organism-based; procedure, shortened: as §4
Rattus norvegicus [9] = assay: Effect of compound was measured on serum total cholesterol in male Dawley rats at the dose of 0.2 mmol/kg (day+14).; type: functional, organism-based
Procedure, shortened: (§5)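 Serum total cholesterol was measured enzymatically on a bichromatic analyzer. Serum was separated after clotting on ice (2000g, 10 min), held at 4 °C and assayed within 48 h. Rats were male Sprague-Dawley on a high-cholesterol diet, n = 6, dosed orally twice daily for 14 days in 0.25% methylcellulose (1.0 mL/100 g). They were fasted 16-18 h before each bleed. Results are in mg/dL ± SD.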

Rattus norvegicus [10] = assay: Effect of compound was measured on serum total cholesterol in male Dawley rats at the dose of 0.4 mmol/kg (day+14).; type: functional, organism-based; procedure, shortened: as §5
[11] = Effect of compound on liver to body weight ratio in male Dawley rats at the dose of 0.2 mmol/kg; type: functional
Procedure, shortened: (§6)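 Male Sprague-Dawley rats (180-210 g) were kept on a cholesterol-rich diet and dosed orally twice daily for 14 days in 0.25% methylcellulose; vehicle controls received the same; n = 6 per group. After a 16-18 h fast, rats were exsanguinated at day +14. Livers were removed, rinsed in ice-cold buffer, blotted and weighed, and related to body weight. Data were analysed by repeated-measures ANOVA with Duncan's multiple range test.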

[12] = Effect of compound was measured on serum heparin-MnCl2 precipated ipoprotein Dawley rats at 0.4 mmol/kg dose(day+7).; type: functional; procedure, shortened: as §3
Rattus norvegicus [13] = assay: Effect of compound was measured on serum alpha-lipoprotein in male Dawley rats at the dose of 0.2 mmol/kg (day+10).; type: functional; procedure, shortened: as §1
Rattus norvegicus [14] = assay: Effect of compound was measured on serum total triglycerides in male Dawley rats at the dose of 0.4 mmol/kg (day+4); type: functional, organism-based; procedure, shortened: as §4
[15] = Effect of compound was measured on serum heparin-MnCl2 precipated ipoprotein Dawley rats at 0.2 mmol/kg dose(day+10).; type: functional; procedure, shortened: as §3
[16] = Effect of compound was measured on serum heparin-MnCl2 precipated ipoprotein Dawley rats at 0.4 mmol/kg dose(day+4).; type: functional; procedure, shortened: as §3
Rattus norvegicus [17] = assay: Effect of compound was measured on serum alpha-lipoprotein in male Dawley rats at the dose of 0.2 mmol/kg (day+7).; type: functional; procedure, shortened: as §1
[18] = Effect of compound was measured on serum heparin-MnCl2 precipated ipoprotein Dawley rats at 0.2 mmol/kg dose(day-1).; type: functional; procedure, shortened: as §3
[19] = Effect of compound was measured on serum heparin-MnCl2 precipated ipoprotein Dawley rats at 0.4 mmol/kg dose(day+14).; type: functional; procedure, shortened: as §3
Rattus norvegicus [20] = assay: Effect of compound was measured on serum total cholesterol in male Dawley rats at the dose of 0.4 mmol/kg (day+4).; type: functional, organism-based; procedure, shortened: as §5
Rattus norvegicus [21] = assay: Effect of compound was measured on serum total cholesterol in male Dawley rats at the dose of 0.4 mmol/kg (day-1).; type: functional, organism-based; procedure, shortened: as §5
Rattus norvegicus [22] = assay: Effect of compound was measured on serum total cholesterol in male Dawley rats at the dose of 0.2 mmol/kg (day+4).; type: functional, organism-based; procedure, shortened: as §5
Rattus norvegicus [23] = assay: Effect of compound was measured on serum total cholesterol in male Dawley rats at the dose of 0.2 mmol/kg (day+7).; type: functional, organism-based; procedure, shortened: as §5
Rattus norvegicus [24] = assay: Effect of compound was measured on serum total triglycerides in male Dawley rats at the dose of 0.2 mmol/kg (day-1).; type: functional, organism-based; procedure, shortened: as §4
Rattus norvegicus [25] = assay: Effect of compound was measured on serum total triglycerides in male Dawley rats at the dose of 0.2 mmol/kg (day+10).; type: functional, organism-based; procedure, shortened: as §4
Rattus norvegicus [26] = assay: Effect of compound was measured on serum total triglycerides in male Dawley rats at the dose of 0.4 mmol/kg (day+10).; type: functional, organism-based; procedure, shortened: as §4
[27] = Effect of compound was measured on serum heparin-MnCl2 precipated ipoprotein Dawley rats at 0.2 mmol/kg dose(day+7).; type: functional; procedure, shortened: as §3
Rattus norvegicus [28] = assay: Effect of compound was measured on serum alpha-lipoprotein in male Dawley rats at the dose of 0.4 mmol/kg (day14).; type: functional; procedure, shortened: as §1
Rattus norvegicus [29] = assay: Effect of compound was measured on serum total triglycerides in male Dawley rats at the dose of 0.4 mmol/kg (day-1); type: functional, organism-based; procedure, shortened: as §4
Rattus norvegicus [30] = assay: Effect of compound on liver CH levels in male Dawley rats at the dose of 0.4 mmol/kg; type: functional; parameters: unit: g/100 g wet liver; procedure, shortened: as §2
[31] = Effect of compound on liver to body weight ratio in male Dawley rats at the dose of 0.4 mmol/kg; type: functional; procedure, shortened: as §6
Rattus norvegicus [32] = assay: Effect of compound on liver TG levels in male Dawley rats at the dose of 0.2 mmol/kg; type: functional; procedure, shortened: as §2
Rattus norvegicus [33] = assay: Effect of compound was measured on serum total cholesterol in male Dawley rats at the dose of 0.4 mmol/kg (day+7).; type: functional, organism-based; procedure, shortened: as §5
Rattus norvegicus [34] = assay: Effect of compound was measured on serum alpha-lipoprotein in male Dawley rats at the dose of 0.4 mmol/kg (day+7).; type: functional; procedure, shortened: as §1
Rattus norvegicus [35] = assay: Effect of compound was measured on serum total cholesterol in male Dawley rats at the dose of 0.2 mmol/kg (day-1).; type: functional, organism-based; procedure, shortened: as §5
Rattus norvegicus [36] = assay: Effect of compound was measured on serum alpha-lipoprotein in male Dawley rats at the dose of 0.2 mmol/kg (day+14).; type: functional; procedure, shortened: as §1
Rattus norvegicus [37] = assay: Effect of compound was measured on serum alpha-lipoprotein in male Dawley rats at the dose of 0.4 mmol/kg (day+10).; type: functional; procedure, shortened: as §1
Rattus norvegicus [38] = assay: Effect of compound was measured on serum total triglycerides in male Dawley rats at the dose of 0.2 mmol/kg (day+14).; type: functional, organism-based; procedure, shortened: as §4
[39] = Effect of compound was measured on serum heparin-MnCl2 precipated ipoprotein Dawley rats at 0.4 mmol/kg dose(day+10).; type: functional; procedure, shortened: as §3
Rattus norvegicus [40] = assay: Effect of compound was measured on serum alpha-lipoprotein in male Dawley rats at the dose of 0.4 mmol/kg (day+4).; type: functional; procedure, shortened: as §1
Rattus norvegicus [41] = assay: Effect of compound was measured on serum total cholesterol in male Dawley rats at the dose of 0.4 mmol/kg (day+10).; type: functional, organism-based; procedure, shortened: as §5
Rattus norvegicus [42] = assay: Effect of compound was measured on serum total triglycerides in male Dawley rats at the dose of 0.4 mmol/kg (day+14).; type: functional, organism-based; procedure, shortened: as §4
Rattus norvegicus [43] = assay: Effect of compound was measured on serum alpha-lipoprotein in male Dawley rats at the dose of 0.2 mmol/kg (day-1).; type: functional; procedure, shortened: as §1
[44] = Effect of compound was measured on serum heparin-MnCl2 precipated ipoprotein Dawley rats at 0.2 mmol/kg dose(day+14).; type: functional; procedure, shortened: as §3
Rattus norvegicus [45] = assay: Effect of compound was measured on serum total triglycerides in male Dawley rats at the dose of 0.4 mmol/kg (day+7).; type: functional, organism-based; procedure, shortened: as §4
Rattus norvegicus [46] = assay: Effect of compound was measured on serum total cholesterol in male Dawley rats at the dose of 0.2 mmol/kg (day+10).; type: functional, organism-based; procedure, shortened: as §5

## O=C1C(O)=C(O)OC1c1ccc(Cl)cc1 (stereo unspecified)
Rattus norvegicus [1]
  Alpha-lipoprotein cholesterol: 39.7 mg/dL
Rattus norvegicus [2]
  Liver TG: 5.08
Rattus norvegicus [3]
  Alpha-lipoprotein cholesterol: 43.8 mg/dL
[4]
  Ratio: 3.96
[5]
  Ratio: 3.72
Rattus norvegicus [6]
  Liver CH levels: 3.28
Rattus norvegicus [7]
  Serum total triglycerides: 251 mg/dL
Rattus norvegicus [8]
  Serum total triglycerides: 204 mg/dL
Rattus norvegicus [9]
  serum total cholesterol: 145 mg/dL
Rattus norvegicus [10]
  serum total cholesterol: 138 mg/dL
[11]
  Ratio: 3.8
[12]
  Ratio: 1.74
Rattus norvegicus [13]
  Alpha-lipoprotein cholesterol: 38.8 mg/dL
Rattus norvegicus [14]
  Serum total triglycerides: 167 mg/dL
[15]
  Ratio: 3.33
[16]
  Ratio: 2.79
Rattus norvegicus [17]
  Alpha-lipoprotein cholesterol: 42.5 mg/dL
[18]
  Ratio: 6.03
[19]
  Ratio: 1.39
Rattus norvegicus [20]
  serum total cholesterol: 154 mg/dL
Rattus norvegicus [21]
  serum total cholesterol: 196 mg/dL
Rattus norvegicus [22]
  serum total cholesterol: 195 mg/dL
Rattus norvegicus [23]
  serum total cholesterol: 204 mg/dL
Rattus norvegicus [24]
  Serum total triglycerides: 313 mg/dL
Rattus norvegicus [25]
  Serum total triglycerides: 193 mg/dL
Rattus norvegicus [26]
  Serum total triglycerides: 139 mg/dL
[27]
  Ratio: 4.03
Rattus norvegicus [28]
  Alpha-lipoprotein cholesterol: 61 mg/dL
Rattus norvegicus [29]
  Serum total triglycerides: 193 mg/dL
Rattus norvegicus [30]
  Liver CH levels: 2.93
[31]
  Ratio: 3.6
Rattus norvegicus [32]
  Liver TG: 4.82
Rattus norvegicus [33]
  serum total cholesterol: 125 mg/dL
Rattus norvegicus [34]
  Alpha-lipoprotein cholesterol: 46 mg/dL
Rattus norvegicus [35]
  serum total cholesterol: 276 mg/dL
Rattus norvegicus [36]
  Alpha-lipoprotein cholesterol: 48.5 mg/dL
Rattus norvegicus [37]
  Alpha-lipoprotein cholesterol: 52.2 mg/dL
Rattus norvegicus [38]
  Serum total triglycerides: 148 mg/dL
[39]
  Ratio: 1.75
Rattus norvegicus [40]
  Alpha-lipoprotein cholesterol: 41.8 mg/dL
Rattus norvegicus [41]
  serum total cholesterol: 135 mg/dL
Rattus norvegicus [42]
  Serum total triglycerides: 87.8 mg/dL
Rattus norvegicus [43]
  Alpha-lipoprotein cholesterol: 40.8 mg/dL
[44]
  Ratio: 2.2
Rattus norvegicus [45]
  Serum total triglycerides: 147 mg/dL
Rattus norvegicus [46]
  serum total cholesterol: 161 mg/dL
